In publication PMC3172161 (ACS chemical neuroscience, 2011):
Read-outs that look alike come from different tables or passages of the source. Values belong to the compound of their own block, whether it stands above or below them.

Legend:
rat mGlu5 [1] = target: T1, rat mGlu5 (Rattus norvegicus, UniProt P31424); assay: Calcium mobilization assay; type: cell-based; settings: for % Glu Max: amplitude of response in the presence of 30 μM test compound as a percentage of maximal response (100 μM glutamate)
Summary of the method: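 HEK293A cells stably expressing rat mGlu5 were plated at 20K/well and grown overnight at 37 °C in 6% CO2. They were loaded with 2 μM Fluo-4 AM at 37 °C in HBSS with 20 mM HEPES and 2.5 mM probenecid. Compound (10-point 1:3 series, 30 μM–1 nM final) was added 140 s before EC20 glutamate, then EC80 glutamate 74 s later. Ca2+ fluorescence read at 1 Hz; IC50 from four-parameter logistic fit.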

rat mGlu5 [2] = target: T1, rat mGlu5; assay: Radioligand binding assay, [3H]methoxyPEPy competition
Summary of the method: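 Competition binding used membranes from rat mGlu5 HEK293A cells (40 μg/well) in 50 mM Tris/0.9% NaCl, pH 7.4, with [3H]methoxyPEPy (2 nM final) and test compound. Incubation was 1 h at room temperature with shaking, then GF/B filtration, 3–4 buffer washes and scintillation counting. Non-specific binding defined with 5 μM MPEP; curves fitted by four-parameter logistic equation.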

[3] = target: mGlu5 in rat cortical astrocytes (Rattus norvegicus, UniProt P31424); assay: Rat cortical astrocytes assay; type: cell-based; settings: fixed concentration 10 μM, increasing concentrations of glutamate
mGlu1 = mGlu1 (Homo sapiens, UniProt Q13255); assay: Cell based functional selectivity assay
mGlu2 = mGlu2 (Homo sapiens, UniProt Q14416); assay: Cell based functional selectivity assay
mGlu3 = mGlu3 (Homo sapiens, UniProt Q14832); assay: Cell based functional selectivity assay
mGlu4 = mGlu4 (Homo sapiens, UniProt Q14833); assay: Cell based functional selectivity assay
mGlu7 = mGlu7 (Homo sapiens, UniProt Q14831); assay: Cell based functional selectivity assay
mGlu8 = mGlu8 (Homo sapiens, UniProt O00222); assay: Cell based functional selectivity assay
[4] = Stability in liver microsomes; type: in vitro ADME; settings: mouse liver microsomes; 1 μM, 15 min, 37 °C, NADPH
Summary of the method: (§1)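 Test compound at 1 μM was incubated 15 min at 37 °C with shaking, with human or mouse liver microsomes, phosphate buffer and NADPH. Samples were analysed by UPLC-ESI-MS/MS on a C18 column with a formic acid/acetonitrile gradient. % parent remaining was calculated against similarly prepared un-incubated controls.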

[5] = Stability in liver microsomes; type: in vitro ADME; settings: human liver microsomes; 1 μM, 15 min, 37 °C, NADPH
Summary of the method: as §1

[6] = Brain homogenate binding assay; type: in vitro ADME; settings: mouse
Summary of the method: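 Fresh mouse brains (6–8) were homogenized 1:3 (w/w) in PBS on ice, spiked at 1000 ng/g and run in triplicate. Rapid equilibrium dialysis was against PBS for 4 h at 37 °C, 130 rpm. Matrix-balanced aliquots were extracted with acetonitrile/internal standard and analysed by LC/MS/MS. fu = buffer/homogenate peak-area ratio, corrected for homogenate dilution.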

[7] = Plasma protein binding assay; type: in vitro ADME; settings: mouse
[8] = Plasma protein binding assay; type: in vitro ADME; settings: human
[9] = Mouse pharmacokinetic study, intraperitoneal dosing; type: in vivo
Summary of the method: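 Male CD-1 mice (~30 g) received 10 mg/kg ip as a 0.5 mg/ml microsuspension in 10% Tween 80/water (20 ml/kg). Plasma (cardiac puncture, EDTA) and PBS-washed brains were collected at 15, 30, 60, 180 and 360 min, n=3 per time. Brains homogenized 1:5 (w/w) in PBS; samples precipitated with acetonitrile plus internal standard and run on HPLC/MS/MS. Dilution-corrected; noncompartmental analysis.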

male CD-1 mice = assay: Marble burying model of anxiety; type: in vivo, mouse; settings: 15 minute pretreatment
Summary of the method: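 Male CD-1 mice (30–35 g) were habituated 30 min to the test room. After 15 min pretreatment each was placed alone in a cage with 12 evenly spaced marbles on 2.5 cm bedding. Burying recorded over 30 min; counterbalanced design; Dunnett's test versus vehicle.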

C57Bl/6J mice [10] = assay: Operant sensation seeking; type: in vivo, mouse; settings: 10 min prior to sessions
Summary of the method: (§2)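 Male C57Bl/6J mice (3–5 weeks) responded for varied visual and auditory stimuli: 10–14 daily 1 h FR-1 sessions, then 2 h progressive-ratio sessions. Test compound (0, 3, 10, 30 mg/kg in 10% Tween-80) or reference NAM (0, 1.5, 5, 15 mg/kg in saline; 12 FR sessions) given ip, 20 ml/kg, 10 min pre-session. Latin square, doses 48 h apart. Reinforcers earned analysed by repeated-measures ANOVA/Dunnett.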

C57Bl/6J mice [11] = assay: Food reinforcer self-administration, progressive ratio responding; type: in vivo, mouse; settings: 3, 10, 30 mg/kg i.p., 10 min prior to sessions
Summary of the method: as §2, with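 “~40 μl of 10% vanilla Ensure:” for “varied visual and auditory stimuli:”, “saline)” for “saline; 12 FR sessions)”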

[12] = male, CD-1, mouse, brain, ip, 10 mg/kg
[13] = mouse, 10 mg/kg intraperitoneal

T1 sequence (P31424 21-1203): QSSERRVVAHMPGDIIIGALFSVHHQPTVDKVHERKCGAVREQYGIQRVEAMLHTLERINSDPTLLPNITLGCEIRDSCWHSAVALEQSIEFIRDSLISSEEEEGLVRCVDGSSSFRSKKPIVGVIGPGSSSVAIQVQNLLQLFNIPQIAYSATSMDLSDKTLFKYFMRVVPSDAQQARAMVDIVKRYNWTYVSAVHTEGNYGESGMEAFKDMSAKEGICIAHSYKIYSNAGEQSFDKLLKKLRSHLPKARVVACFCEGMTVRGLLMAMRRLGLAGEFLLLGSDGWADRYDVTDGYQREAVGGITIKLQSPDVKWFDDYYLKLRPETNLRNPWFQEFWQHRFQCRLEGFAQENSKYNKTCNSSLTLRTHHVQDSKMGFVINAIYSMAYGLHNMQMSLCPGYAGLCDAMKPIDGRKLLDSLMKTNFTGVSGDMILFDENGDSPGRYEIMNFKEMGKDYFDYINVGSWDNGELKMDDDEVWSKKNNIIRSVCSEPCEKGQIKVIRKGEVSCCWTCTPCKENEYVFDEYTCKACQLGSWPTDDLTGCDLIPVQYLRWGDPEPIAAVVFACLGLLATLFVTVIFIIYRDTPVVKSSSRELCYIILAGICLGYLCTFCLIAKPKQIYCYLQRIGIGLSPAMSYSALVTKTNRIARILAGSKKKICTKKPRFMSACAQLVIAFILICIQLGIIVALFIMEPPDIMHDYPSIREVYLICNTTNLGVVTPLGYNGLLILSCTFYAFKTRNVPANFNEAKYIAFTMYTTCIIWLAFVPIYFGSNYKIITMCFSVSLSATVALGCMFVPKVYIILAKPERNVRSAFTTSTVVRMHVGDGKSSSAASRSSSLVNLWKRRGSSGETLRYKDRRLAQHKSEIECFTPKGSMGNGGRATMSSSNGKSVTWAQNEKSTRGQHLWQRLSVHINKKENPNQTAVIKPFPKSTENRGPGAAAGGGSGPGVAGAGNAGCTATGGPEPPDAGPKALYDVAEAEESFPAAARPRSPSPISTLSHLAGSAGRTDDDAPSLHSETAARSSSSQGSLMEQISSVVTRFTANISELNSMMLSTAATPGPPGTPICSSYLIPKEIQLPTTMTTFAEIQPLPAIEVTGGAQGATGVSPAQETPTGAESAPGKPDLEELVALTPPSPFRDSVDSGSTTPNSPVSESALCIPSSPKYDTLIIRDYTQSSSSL
Chain of mGlu4 (Q14833 33-912): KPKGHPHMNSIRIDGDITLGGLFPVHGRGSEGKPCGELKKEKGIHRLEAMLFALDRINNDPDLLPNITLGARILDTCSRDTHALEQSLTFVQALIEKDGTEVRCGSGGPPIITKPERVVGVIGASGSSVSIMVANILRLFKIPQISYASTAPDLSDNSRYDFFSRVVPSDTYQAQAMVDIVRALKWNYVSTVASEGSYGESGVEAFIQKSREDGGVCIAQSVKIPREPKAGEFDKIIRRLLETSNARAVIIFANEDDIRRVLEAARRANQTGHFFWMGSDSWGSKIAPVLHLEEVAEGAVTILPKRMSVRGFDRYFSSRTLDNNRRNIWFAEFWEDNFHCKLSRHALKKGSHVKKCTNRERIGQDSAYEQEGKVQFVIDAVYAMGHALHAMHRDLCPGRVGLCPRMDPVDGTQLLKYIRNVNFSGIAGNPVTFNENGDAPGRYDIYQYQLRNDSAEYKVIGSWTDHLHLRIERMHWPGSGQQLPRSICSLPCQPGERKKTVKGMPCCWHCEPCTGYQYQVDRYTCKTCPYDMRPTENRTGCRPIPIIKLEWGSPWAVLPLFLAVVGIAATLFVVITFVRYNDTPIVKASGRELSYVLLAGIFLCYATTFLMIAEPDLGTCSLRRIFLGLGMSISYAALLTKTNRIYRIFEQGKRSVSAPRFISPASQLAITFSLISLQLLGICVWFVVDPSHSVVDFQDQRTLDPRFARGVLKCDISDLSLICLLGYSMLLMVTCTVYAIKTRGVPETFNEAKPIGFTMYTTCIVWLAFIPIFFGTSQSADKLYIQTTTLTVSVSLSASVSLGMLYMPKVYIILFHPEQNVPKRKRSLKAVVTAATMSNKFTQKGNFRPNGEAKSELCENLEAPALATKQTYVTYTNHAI
Chain of mGlu2 (Q14416 19-872): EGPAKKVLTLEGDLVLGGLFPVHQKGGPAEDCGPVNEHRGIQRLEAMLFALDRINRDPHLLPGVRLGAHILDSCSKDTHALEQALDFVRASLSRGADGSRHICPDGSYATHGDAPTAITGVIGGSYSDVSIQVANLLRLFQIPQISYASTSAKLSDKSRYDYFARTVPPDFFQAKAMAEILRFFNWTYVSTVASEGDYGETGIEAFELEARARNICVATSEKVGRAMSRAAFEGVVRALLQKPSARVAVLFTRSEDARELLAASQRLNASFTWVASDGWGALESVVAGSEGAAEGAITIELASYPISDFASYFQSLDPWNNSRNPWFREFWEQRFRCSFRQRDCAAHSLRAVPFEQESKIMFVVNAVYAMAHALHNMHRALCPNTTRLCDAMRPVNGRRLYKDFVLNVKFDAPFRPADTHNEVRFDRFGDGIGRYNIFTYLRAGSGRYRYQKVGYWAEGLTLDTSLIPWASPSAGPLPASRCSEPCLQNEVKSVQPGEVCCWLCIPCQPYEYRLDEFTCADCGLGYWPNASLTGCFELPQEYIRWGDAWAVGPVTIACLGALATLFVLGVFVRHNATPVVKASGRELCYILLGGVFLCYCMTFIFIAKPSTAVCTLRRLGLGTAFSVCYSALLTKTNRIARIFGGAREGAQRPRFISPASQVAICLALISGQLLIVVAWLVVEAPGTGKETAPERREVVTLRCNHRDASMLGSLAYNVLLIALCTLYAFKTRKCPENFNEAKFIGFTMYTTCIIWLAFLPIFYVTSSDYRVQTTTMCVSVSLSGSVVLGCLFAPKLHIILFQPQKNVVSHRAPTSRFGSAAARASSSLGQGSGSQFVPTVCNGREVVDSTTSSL
Chain of mGlu8 (O00222 34-908): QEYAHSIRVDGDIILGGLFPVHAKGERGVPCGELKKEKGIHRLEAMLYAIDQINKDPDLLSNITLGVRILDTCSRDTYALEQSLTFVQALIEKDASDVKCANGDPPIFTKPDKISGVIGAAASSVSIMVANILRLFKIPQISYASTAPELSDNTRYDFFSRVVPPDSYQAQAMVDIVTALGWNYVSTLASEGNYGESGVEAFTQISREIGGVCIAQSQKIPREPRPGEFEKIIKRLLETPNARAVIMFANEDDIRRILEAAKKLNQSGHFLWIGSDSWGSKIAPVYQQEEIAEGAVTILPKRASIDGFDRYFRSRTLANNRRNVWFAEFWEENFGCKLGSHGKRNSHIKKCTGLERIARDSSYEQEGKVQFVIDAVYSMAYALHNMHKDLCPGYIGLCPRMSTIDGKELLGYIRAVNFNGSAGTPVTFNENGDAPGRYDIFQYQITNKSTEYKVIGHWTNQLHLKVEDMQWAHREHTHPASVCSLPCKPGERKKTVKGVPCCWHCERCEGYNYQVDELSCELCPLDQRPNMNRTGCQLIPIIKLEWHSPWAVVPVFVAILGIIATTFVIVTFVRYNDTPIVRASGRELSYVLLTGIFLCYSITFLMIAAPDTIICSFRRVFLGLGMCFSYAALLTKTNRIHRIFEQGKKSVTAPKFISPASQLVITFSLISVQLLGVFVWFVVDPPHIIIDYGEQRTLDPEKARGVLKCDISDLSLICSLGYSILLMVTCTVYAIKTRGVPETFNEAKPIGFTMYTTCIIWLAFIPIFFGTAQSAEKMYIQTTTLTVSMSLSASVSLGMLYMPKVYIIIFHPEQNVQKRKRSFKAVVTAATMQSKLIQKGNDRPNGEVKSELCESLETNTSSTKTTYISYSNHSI
Chain of mGlu1 (Q13255 19-1194): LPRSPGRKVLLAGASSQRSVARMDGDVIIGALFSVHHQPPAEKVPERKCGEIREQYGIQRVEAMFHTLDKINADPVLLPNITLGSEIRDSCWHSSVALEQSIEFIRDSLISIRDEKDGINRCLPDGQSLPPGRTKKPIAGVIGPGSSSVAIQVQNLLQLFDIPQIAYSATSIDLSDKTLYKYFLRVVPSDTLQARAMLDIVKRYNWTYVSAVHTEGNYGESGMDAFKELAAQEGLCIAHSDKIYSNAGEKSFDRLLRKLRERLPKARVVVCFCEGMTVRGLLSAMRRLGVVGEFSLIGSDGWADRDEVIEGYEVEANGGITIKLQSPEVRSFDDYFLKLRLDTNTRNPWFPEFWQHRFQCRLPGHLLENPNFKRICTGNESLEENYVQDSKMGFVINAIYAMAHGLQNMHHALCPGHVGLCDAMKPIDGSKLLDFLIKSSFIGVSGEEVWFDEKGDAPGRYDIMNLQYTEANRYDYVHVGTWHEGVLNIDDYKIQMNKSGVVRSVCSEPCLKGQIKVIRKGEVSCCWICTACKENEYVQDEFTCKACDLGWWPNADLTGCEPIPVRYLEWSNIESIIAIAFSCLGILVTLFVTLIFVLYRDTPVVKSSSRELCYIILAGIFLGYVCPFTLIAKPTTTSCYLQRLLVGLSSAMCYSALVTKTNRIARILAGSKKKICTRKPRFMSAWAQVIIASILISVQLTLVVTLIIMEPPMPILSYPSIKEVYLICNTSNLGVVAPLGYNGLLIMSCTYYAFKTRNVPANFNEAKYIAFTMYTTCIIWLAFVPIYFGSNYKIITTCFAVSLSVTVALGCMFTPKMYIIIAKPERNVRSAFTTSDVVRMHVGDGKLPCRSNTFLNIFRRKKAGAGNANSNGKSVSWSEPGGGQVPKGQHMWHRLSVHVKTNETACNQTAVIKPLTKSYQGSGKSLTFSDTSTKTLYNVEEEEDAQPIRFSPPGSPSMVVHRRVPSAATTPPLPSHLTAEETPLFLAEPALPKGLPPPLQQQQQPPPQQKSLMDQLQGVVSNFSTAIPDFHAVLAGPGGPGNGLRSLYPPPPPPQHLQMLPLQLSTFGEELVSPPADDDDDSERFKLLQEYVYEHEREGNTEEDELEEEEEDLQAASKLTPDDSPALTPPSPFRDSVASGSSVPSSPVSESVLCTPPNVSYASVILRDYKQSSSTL
Chain of mGlu5 in rat cortical astrocytes (P31424 21-1203): as the sequence (P31424 21-1203) above

% Glu Max (rat mGlu5 [1]; average of n ≥ 3): 1.2 ± 0.3%
IC50 (rat mGlu5 [1]; read-out: mGlu5 IC50, calcium mobilization, EC80 glutamate, HEK293A cells expressing rat mGlu5, average of n ≥ 3): 9.5 ± 1.6 nM
Compound: Cc1ccc2ccc(-c3cc(F)cc(C#N)c3)cc2n1 [Compound 3, reference compound]

IC50 (rat mGlu5 [1]): 61 ± 7 nM
% Glu Max (rat mGlu5 [1]; average of n ≥ 3): 0.63 ± 0.12%
Ki for binding relative to potency in the functional assay (rat mGlu5 [2]; [3H]methoxyPEPy competition versus calcium mobilization IC50): approximately eight fold less
blockade of the glutamate response [3]: near complete blockade
selectivity, activity against mGlu1 (mGlu1): inactive
selectivity, activity against mGlu2 (mGlu2): inactive
selectivity, activity against mGlu3 (mGlu3): inactive
selectivity, activity against mGlu4 (mGlu4): inactive
selectivity, activity against mGlu7 (mGlu7): inactive
selectivity, activity against mGlu8 (mGlu8): inactive
% Parent Remaining [4]: 18%
% Parent Remaining [5]: 20%
fraction unbound at 4 h, 1000 ng/g [6]: 0.001
fraction unbound at 4 h, 1000 ng/g [7]: 0.005
fraction unbound at 4 h, 1000 ng/g [8]: 0.006
Tmax [9, 12]: 15 min
concentration at 30 min [9, 12]: 3.75 µM
AUC(0-t) ([9]; male, CD-1, mouse, plasma, ip, 10 mg/kg): 801 ng·h/mL
AUC0-6h in brain [9, 13]: 1530 ng·h/g
brain exposure until the one hour time point [9, 13]: above 500 ng/g
exposure in brain relative to plasma ([9]; mouse, 10 mg/kg intraperitoneal, AUC0-6h): nearly two fold higher
brain exposure expected at 30 mg/kg ([9]; mouse, assuming a dose linear increase in exposure from the 10 mg/kg study): > 10 µM
Compound: Cc1nc2cc(-c3cc(F)cc(C#N)c3)ccc2s1 [Compound 18, 3-fluoro-5-(2-methylbenzo[d]thiazol-5-yl)benzonitrile]
block of radioligand binding (rat mGlu5 [2]; [3H]3-methoxy-5-(pyridin-2-ylethynyl)pyridine, at the highest concentration): almost completely block the binding of the radioligand
inhibition of marble burying (male CD-1 mice; 30 mg/kg ip): Significant inhibition
progressive ratio responding for OSS stimuli (C57Bl/6J mice [10]; 3, 10, 30 mg/kg i.p.): dose dependently reduce
progressive ratio responding for food reinforcer (C57Bl/6J mice [11]): no significant effects

Compound: Cc1nc(C#Cc2cccnc2)cs1 [MTEP, 3-[(2-methyl-1,3-thiazol-4-yl)ethynyl]pyridine, reference compound]
inhibition of marble burying (male CD-1 mice; 15 mg/kg ip, positive control): significant effect
progressive ratio responding for OSS stimuli (C57Bl/6J mice [10]; 1.5, 5, 15 mg/kg i.p.): dose-dependently reduced
